Bioassay records as filed in PubChem BioAssay.
p-CIP stab down: compounds decreasing mouse p/CIP protein stability | F442A p/CIP-EGFP cells, EGFP fluorescence, 16 h | decrease of EGFP signal, % at 10 µM | hit rate 0.01% among 290,000 | AID 1984;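 active means EGFP signal decrease of at least 30% at 10 µM or well 3 SD below plate mean, unless failing retest; inactive means the rest, including hits failing retest or dose response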
CTSL1 counter: counter-screen for PFM18AAP inhibitors: inhibitors of F. hepatica cathepsin L1; recombinant F. hepatica cathepsin L1, Z-Leu-Arg-MCA fluorescence; inhibition, % at 5.96 µM; hit rate 0.49% among 300,000; AID 1906;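 active means inhibition above the mean of all tested compounds plus 3 SD, set per screening campaign, cut at about 17% in these data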
PP5 inh: blocks human protein phosphatase 5 activity; purified PP5c, OMFP substrate fluorescence; P53041; AID 1987; inhibition, % at 6.7 µM; hit rate 0.18% among 320,000;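 active means inhibition above the campaign's mean inhibition across all tested compounds plus 3 SD, cut at about 9.5% in these data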
T cruzi repl: blocks replication of Trypanosoma cruzi; inhibition, % (no concentration beside the values); AID 1885; T. cruzi beta-gal in NIH3T3, luminescence, 90 h; hit rate 1.4% among 300,000;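 active means mean inhibition across valid replicates above about 55%, limit read from the data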;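 further: signal also drops with host cell toxicity which is not excluded here; higher percent means less beta-gal luminescence so fewer parasites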
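Test system: β-gal T. cruzi (Tulahuen C4) inside NIH/3T3 cells / Quantity: 5,000 cells/well / Measured by: luminescence from GalScreen with 0.05% NP40, read after 60 min / Medium: DMEM plus 2% FBS / Measure: parasite load inhibition, % / Reagent: Tulahuen C4 trypomastigotes, 5000/well / Schedule: co-culture of at least 90 h after 3 h attachment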
JMJD2C inh: human JMJD2C demethylase inhibition | GST-JMJD2C(1-420) H3K9me3 demethylation, DELFIA europium | inhibition, % at 2.35 µM | hit rate 0.069% among 330,000 | AID 2099;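 active means more than half of a compound's replicate wells show inhibition beyond 50%, single wells judged on their own value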;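 further: signal counts dimethyl H3K9 product captured on neutravidin plate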
Target sequence (Q9H3R0 1-420 limits assumed): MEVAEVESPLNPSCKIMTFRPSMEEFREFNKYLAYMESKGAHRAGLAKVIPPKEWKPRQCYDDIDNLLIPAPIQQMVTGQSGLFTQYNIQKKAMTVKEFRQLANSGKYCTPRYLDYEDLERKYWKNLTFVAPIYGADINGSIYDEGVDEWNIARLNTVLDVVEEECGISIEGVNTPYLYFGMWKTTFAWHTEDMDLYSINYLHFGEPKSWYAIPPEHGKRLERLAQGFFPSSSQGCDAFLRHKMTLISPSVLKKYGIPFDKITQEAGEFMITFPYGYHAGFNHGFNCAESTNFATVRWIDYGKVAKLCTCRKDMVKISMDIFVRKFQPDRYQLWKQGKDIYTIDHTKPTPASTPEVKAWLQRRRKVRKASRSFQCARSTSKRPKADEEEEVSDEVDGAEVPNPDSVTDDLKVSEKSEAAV
Cardio protect: protects H9c2 cardiomyocytes from peroxide injury; H2O2 injury protection, ATPLite, 2 h; protection from H2O2 cell death, % at 20 µM; hit rate 0.63% among 360,000; AID 588492;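 active means compounds giving at least 50% protection of heart cells from peroxide-induced death in the single-dose screen, raw or plate-pattern-corrected value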
Numbers stand for hits. This is a sample that favours compounds with a hit; in the whole collection about 2.4% have one here.

What do the screens show for `COCCn1c(SCC(=O)N(C)c2ccccc2)nc2c([nH]c3ccccc32)c1=O`?
p-CIP stab down: inactive; CTSL1 counter: inactive; PP5 inh: inactive; T cruzi repl: inactive; JMJD2C inh: inactive; Cardio protect: inactive

What do the screens show for `O=C(CSc1nc(Nc2ccccc2)nc(N2CCOCC2)n1)Nc1cccc([N+](=O)[O-])c1`?
p-CIP stab down: inactive; CTSL1 counter: inactive; PP5 inh: inactive; T cruzi repl: inactive; JMJD2C inh: inactive; Cardio protect: inactive

Results for CCc1cccc2c(C(=O)CCl)c[nH]c12 ?
p-CIP stab down: inactive; CTSL1 counter: 35; PP5 inh: inactive; T cruzi repl: inactive; JMJD2C inh: inactive; Cardio protect: inactive

How did CN1CCN(C(=O)c2cc3nc(-c4ccc(F)cc4)cc(C(F)(F)F)n3n2)CC1 do in these assays?
p-CIP stab down: inactive; CTSL1 counter: inactive; PP5 inh: inactive; T cruzi repl: inactive; JMJD2C inh: inactive; Cardio protect: inactive

How did CCOC(=O)c1c(N)n(-c2ccc(N)cc2)c2nc3ccccc3nc12 do in these assays?
p-CIP stab down: inactive; CTSL1 counter: inactive; PP5 inh: inactive; T cruzi repl: inactive; JMJD2C inh: inactive; Cardio protect: inactive

Results for COc1cccc(C=Nc2cc(C)cc(C)c2)c1O ?
p-CIP stab down: inactive; CTSL1 counter: inactive; PP5 inh: inactive; T cruzi repl: inactive; JMJD2C inh: inactive; Cardio protect: inactive

How did CCOC(=O)C1=C(COC(=O)CNC(=O)c2ccc(Cl)cc2Cl)NC(=O)NC1C (configuration not stated) do in these assays?
CTSL1 counter: inactive; PP5 inh: inactive; T cruzi repl: inactive; JMJD2C inh: inactive; Cardio protect: inactive

What do the screens show for `Cc1oc2c(O)c(O)ccc2c(=O)c1-c1cnn(-c2ccccc2)c1`?
p-CIP stab down: inactive; CTSL1 counter: inactive; PP5 inh: inactive; T cruzi repl: inactive; JMJD2C inh: inactive; Cardio protect: 86.8

Results for CCn1c(NC(=O)/C=C/c2ccc(F)cc2)nc2ccccc21 ?
p-CIP stab down: inactive; CTSL1 counter: inactive; PP5 inh: inactive; T cruzi repl: inactive; JMJD2C inh: inactive; Cardio protect: 74.5

Results for O=C(Nc1ncc(Cc2cccc(Cl)c2Cl)s1)c1ccc([N+](=O)[O-])cc1 ?
p-CIP stab down: inactive; CTSL1 counter: inactive; PP5 inh: inactive; T cruzi repl: inactive; JMJD2C inh: inactive; Cardio protect: inactive

What do the screens show for `O=C1C=C(Nc2cccc3cccnc23)c2ccccc2C1=O`?
p-CIP stab down: inactive; CTSL1 counter: 19.9; PP5 inh: inactive; T cruzi repl: inactive; JMJD2C inh: inactive; Cardio protect: inactive

Results for CN1CCN(c2ccccc2NC(=O)c2cccc([N+](=O)[O-])c2)CC1 ?
p-CIP stab down: inactive; CTSL1 counter: inactive; PP5 inh: inactive; T cruzi repl: inactive; JMJD2C inh: inactive; Cardio protect: inactive

What do the screens show for `CCN1CCN(c2c(C=O)c(Cl)nc3ccc(OC)cc23)CC1`?
p-CIP stab down: inactive; CTSL1 counter: inactive; PP5 inh: inactive; T cruzi repl: inactive; JMJD2C inh: inactive; Cardio protect: inactive

Results for O=[N+]([O-])c1ccc(/C=N/n2c(CO)nc3ccccc32)s1 ?
p-CIP stab down: inactive; CTSL1 counter: inactive; PP5 inh: inactive; T cruzi repl: 67; JMJD2C inh: inactive; Cardio protect: inactive

How did CCc1ccc(C(=O)CSc2nc3ccccc3c(=O)[nH]2)cc1 do in these assays?
p-CIP stab down: inactive; CTSL1 counter: inactive; PP5 inh: inactive; T cruzi repl: inactive; JMJD2C inh: inactive; Cardio protect: inactive

How did COc1cc(CN(C)CC2CCCN(CCc3ccccc3F)C2)cc(Cl)c1OC (configuration not stated) do in these assays?
p-CIP stab down: inactive; T cruzi repl: 57.7; JMJD2C inh: inactive; Cardio protect: inactive

How did Cc1cc(=O)n2[nH]c(-c3ccc(C(C)(C)C)cc3)cc2n1 do in these assays?
p-CIP stab down: inactive; CTSL1 counter: inactive; PP5 inh: inactive; T cruzi repl: 63; JMJD2C inh: inactive; Cardio protect: inactive

Results for CCOc1ccc(CN(C)CC(=O)Nc2ccccc2C(=O)NC2CC2)cc1 ?
Cardio protect: inactive

Results for CS(=O)(=O)N(CC(=O)Nc1c(F)cccc1F)c1ccc(C23CC4CC(CC(C4)C2)C3)cc1 ?
p-CIP stab down: inactive; CTSL1 counter: inactive; PP5 inh: inactive; T cruzi repl: 70; JMJD2C inh: inactive; Cardio protect: inactive
